Published values gathered from unrelated publications.
Compare with care: the assays were run in different laboratories.
STK16: Serine/threonine-protein kinase 16 (STK16, Homo sapiens, UniProt O75716)
PPO3: PPO3 (Agaricus bisporus, UniProt C7FF04)
TAOK3: Serine/threonine-protein kinase TAO3 (TAOK3, Homo sapiens, UniProt Q9H2K8)

Compound | target | assay | setting | measurement | value
CC(=O)ON=C1C=CC(=C(C#N)c2ccccc2)C=C1 | Aurora kinase B (AURKB, Homo sapiens, UniProt Q96GD4) | enzyme activity, inhibitor, ADP detection | 20 µM | activity vs control | 75%
CCCCC(=O)Nc1ccc(-c2ccc3ncn(CCC)c(=O)c3c2)cn1 | STK16 | binding, competition with immobilised ligand | 0.5 µM | remaining binding | 99%
CCN1/C(=C/C(C)=O)Sc2ccc(F)cc21 | 5-hydroxytryptamine receptor 2A (HTR2A, Homo sapiens, UniProt P28223) | ligand displacement, radioligand | 10 µM | inhibition | 0.75%
C1=C/COCc2cc(ccc2OCCN2CCCC2)Nc2nccc(n2)-c2cccc(c2)COC/1 | Cytoplasmic tyrosine-protein kinase BMX (BMX, Homo sapiens, UniProt P51813) | binding | 0.1 µM | remaining binding | 95%
Cc1cc(F)cc2c(CCC(=O)N[C@@H]3C(=O)NC[C@H]3O)c(-c3ccc(F)cc3)[nH]c12 | Adenosine receptor A2a (ADORA2A, Homo sapiens, UniProt P29274) | cell-free assay | 10 µM | inhibition | 15%
C[C@]1(O)CCCN(c2nc(Nc3ccc(S(=O)(=O)N[C@H]4CC[C@H](CN5CCN(c6ccc(C7CCC(=O)NC7=O)cc6F)CC5)CC4)cc3F)ncc2C(F)(F)F)C1 (stereo partly shown) | STK16 | binding, competition with immobilised ligand | 1 µM | remaining binding | 81%
NC/C(=C\F)COc1cccc(Cn2c(=S)[nH]c(=O)c3[nH]cnc32)c1 | Sigma non-opioid intracellular receptor 1 (SIGMAR1, Homo sapiens, UniProt Q99720) | ligand displacement, radioligand | 10 µM | inhibition | < 50%
COc1ccc2oc(-c3ccc4nc(N)oc4c3)c/c(=N\c3ccccc3NC(=O)CCN)c2c1 | Serine/threonine-protein kinase WNK1 (WNK1, Homo sapiens, UniProt Q9H4A3) | binding | 1 µM | remaining binding | 114%
Cc1ccc(CN2CCN(C(=O)/C=C/c3ccc(O)cc3O)CC2)cc1 | PPO3 | binding, SPR |  | kon | 298 M⁻¹ s⁻¹
C[C@]1(O)CCCN(c2nc(Nc3ccc(S(=O)(=O)N[C@H]4CC[C@H](CN5CCN(c6ccc(C7CCC(=O)NC7=O)cc6F)CC5)CC4)cc3Cl)ncc2C(F)(F)F)C1 (stereo partly shown) | TAOK3 | binding, competition with immobilised ligand | 1 µM | remaining binding | 82%
Cc1cc(O)c(-c2ccc([C@@H](C)CN(C)C)cc2)c2c1[nH]c(=O)c1sccc12 | Interleukin-1 receptor-associated kinase-like 2 (IRAK2, Homo sapiens, UniProt O43187) | cell-free assay, inhibitor | 0.1 µM, lysate | inhibition | 13.1%
Cc1cc(S(=O)(=O)N[C@H]2CC[C@H](CN3CCN(c4ccc(C5CCC(=O)NC5=O)cc4F)CC3)CC2)ccc1Nc1ncc(C(F)(F)F)c(N2CCC[C@](C)(O)C2)n1 (stereo partly shown) | TAOK3 | binding, competition with immobilised ligand | 1 µM | remaining binding | 54%
O=C(CCc1cccc(O)c1)N1CCN(Cc2ccc(F)cc2)CC1 | PPO3 | binding, SPR |  | kon | 153 M⁻¹ s⁻¹
